This is a sample that favours compounds with a hit; in the whole collection about 2.5% have one here.
MC4R barr agon: human MC4R agonism via beta-arrestin; actives 0.98% (n = 360,000); activation, % at 8.9 µM; U2OS MC4R beta-arrestin complementation, luminescence; percent of melanotan II response, DMSO zero; P32245;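 active = activation above a per-plate cutoff, the mean activation of sample wells on that plate plus 3 SD, cut at about 8% in these data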
Target sequence (P32245 whole entry, looked up): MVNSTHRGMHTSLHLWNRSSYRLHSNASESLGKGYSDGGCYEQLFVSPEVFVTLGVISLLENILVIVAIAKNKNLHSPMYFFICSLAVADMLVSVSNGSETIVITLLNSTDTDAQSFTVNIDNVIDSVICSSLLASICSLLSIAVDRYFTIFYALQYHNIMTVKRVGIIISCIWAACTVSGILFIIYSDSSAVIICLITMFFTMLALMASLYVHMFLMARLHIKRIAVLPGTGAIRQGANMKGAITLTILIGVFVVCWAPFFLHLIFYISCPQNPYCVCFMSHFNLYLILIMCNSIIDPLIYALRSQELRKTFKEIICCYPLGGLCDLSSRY
MC4R antagonist: human MC4R antagonism in cAMP assay; MC4R-expressing cells, MTII-stimulated cAMP, LANCE TR-FRET; inhibition, % at 6.5 µM; AID 540295; P32245; actives 0.48% (n = 360,000);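 active = inhibition above its plate's cutoff, the mean of tested wells on that plate plus 3 SD, cut at about 29% in these data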;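 note: 0% = Melanotan II alone and 100% = Melanotan II plus saturating MCL0020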
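system = U2OS cells with stable human MC4R expression | also added = Melanotan II challenge after compound preincubation | dosing = one concentration, 6.5 µM nominal | incubation = compound 30 min, challenge 1 h, detection 1 h | measured by = TR-FRET with Eu-cAMP and labeled anti-cAMP, 671 nm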
NR1D1 modulator: modulators of human Rev-erb alpha DNA binding; Rev-erbα–FITC-DNA binding, fluorescence polarization, 90 min; activity, % at 10 µM; actives 0.79% (n = 370,000); AID 1259318;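 active = activity above about 14%, limit read from the data; passing the limit was not always enough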;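 note: 0% = DMSO wells with 35 nM protein and 100% = DMSO wells with 750 nM protein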
PG9 Ab binder: small molecules binding HIV-1 gp120 antibody PG9 | actives 0.43% (n = 360,000) | TR-FRET gp120-PG9 antibody binding | inhibition, % at 6.7 µM; in the data active = inhibition above about 8.5%
NTR1 agonist: NTR1 (human) agonism; NTR1-U2OS beta-arrestin-GFP spot imaging, agonist mode; actives 0.17% (n = 330,000); AID 493036; P30989; activation, % at 20 µM;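 active = activation at or above 40% of the spot to cytoplasm intensity ratio, with at least 20 cells analyzed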;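 note: 0% = DMSO without peptide and 100% = 100 nM NTR1 peptide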
cAMP nonselect: nonselective cAMP signaling inhibitor, MC4R antagonist counter-screen; shares compounds with MC4R antagonist; parental U2OS, forskolin cAMP, LANCE TR-FRET; inhibition, % at 6.5 µM; actives 26% (n = 1,600);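 active = mean inhibition over triplicates above the low-control well mean plus 3 SD, set per campaign, cut at about 13% in these data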;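 note: signal is single emission at 671 nm which falls as cellular cAMP rises; 0% = forskolin-stimulated wells and 100% = buffer without forskolin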
MC4R antag conf: human MC4R cAMP antagonism confirmation; shares compounds with MC4R antagonist; MC4R-expressing cells, MTII-stimulated cAMP, TR-FRET; inhibition, % at 6.5 µM; actives 27% (n = 1,600); AID 602195; in the data active = inhibition above about 29%;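 note: 0% = agonist stimulated wells alone and 100% = agonist stimulated wells plus saturating reference antagonist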
* hit, by the source's call; nt = no result given.

SMILES	MC4R barr agon	MC4R antagonist	NR1D1 modulator	PG9 Ab binder	NTR1 agonist	cAMP nonselect	MC4R antag conf
CCN1CCCCC(NC(=O)COCc2ccccc2)C1=O (stereo unspecified)	nt	nt	6	nt	nt	nt	nt
Cn1c(=O)c2[nH]c(SCC(=O)NCCc3cccc(F)c3)nc2n(C)c1=O	nt	nt	-6	nt	nt	nt	nt
CC(=O)N1c2cc(S(=O)(=O)N3CCN(c4ccccc4F)CC3)c(Br)cc2CC1C (stereo unspecified)	nt	nt	1	nt	nt	nt	nt
C[C@H](O)[C@@H]1C(=O)N2CCc3c([nH]c4c(-c5ccccc5)cccc34)[C@@H]2C[C@@H]1N(C)C(=O)/C=C/c1ccccc1	nt	nt	1	-1	nt	nt	nt
Cc1ccccc1Cn1c(=O)n(CCCC(=O)NCc2ccco2)c(=O)c2sccc21	1	7	nt	5	-2	nt	nt
Cc1ccc(-c2cc(C#N)c3n(c2=O)CCC3)cc1	nt	nt	0	nt	nt	nt	nt
COc1ccc(C(=O)OCCN2CCN(C3CN(Cc4cn(Cc5cccc(C)c5)nn4)S(=O)(=O)C3)CC2)cc1OC (stereo unspecified)	nt	nt	-1	nt	nt	nt	nt
CC(NC(=O)c1ccc(OC2CCN(Cc3ccccn3)CC2)cc1)c1nccs1 (stereo unspecified)	0	29*	-4	1	-1	-1	-5
Cc1cc2c(c(=O)o1)[C@@]1(C(=O)N(C)c3c(Br)cccc31)C1=C(CCCC1=O)O2	nt	nt	-1	-1	nt	nt	nt
COc1ccc(-c2cc(C(=O)OCC(=O)N3CCCCC3)c3ccccc3n2)cc1OC	0	37*	0	1	12	3	15
O=C(O)CSc1ncnc2c1sc1nc(-c3ccccc3)c3c(c12)CCC3	-2	8	-3	0	4	nt	nt
COc1ccc(CCN2C(=O)CC(N3CCN(S(=O)(=O)c4ccccc4)CC3)C2=O)cc1OC (stereo unspecified)	-1	33*	nt	-1	-1	-1	-9
O=C(NCC(c1cccs1)N1CCOCC1)c1cnc(Cl)c(Cl)c1 (stereo unspecified)	-4	30*	3	1	-2	17*	38*
COc1ccc(C(=O)CCN2CCC(C)CC2)cc1	-2	31*	-1	-3	0	9	17
CC(C)c1nc(N(C)S(C)(=O)=O)nc(-c2ccc(F)cc2)c1/C=C/[C@@H](O)C[C@@H](O)CC(=O)O	nt	nt	1	nt	nt	nt	nt
COc1ccc(-n2c(SCc3ccc([N+](=O)[O-])cc3)nnc2-c2ccco2)cc1	nt	nt	3	nt	nt	nt	nt
COc1ccc(-c2nc(-c3ccccc3)[nH]c(=O)c2C#N)cc1	1	-4	-4	-1	0	nt	nt
Clc1ccccc1Cn1ccc2ccc(-c3ccc4ccn(Cc5ccccc5Cl)c4c3)cc21	nt	nt	10	nt	nt	nt	nt
CCC(OC(=O)c1ccc(S(C)(=O)=O)c([N+](=O)[O-])c1)C(=O)NC1C2CC3CC(C2)CC1C3 (stereo unspecified)	-2	60*	7	1	nt	-9	12
CC(C)(C)c1ccc(-n2nc(C#N)c(Cl)cc2=O)cc1	-3	94*	-3	0	-2	41*	89*
CCN(CC)S(=O)(=O)c1cc(C(=O)Nc2nncs2)c(Cl)cc1Cl	-2	43*	0	-1	13	17*	43*
CN(C)[C@H]1CCN(c2cccc3c2S(=O)(=O)N2CC[C@@H](C2)O3)C1	nt	nt	-8	nt	nt	nt	nt
COc1cc2c(=O)n(CCCC(=O)NCC3CCCO3)c(=O)n(CC(=O)c3ccc(F)cc3)c2cc1OC (stereo unspecified)	0	30*	5	1	-1	0	-3
COc1ccc(OC)c(/C=C/c2ccc3cccc(O)c3n2)c1	-3	-4	4	0	8	nt	nt
S=c1[nH]nc(-c2ccc3ccccc3n2)n1-c1cc(Cl)cc(Cl)c1	4	32*	1	1	1	12	28
COc1ccc(-c2csc3ncnc(N4CCN(c5ccccc5Cl)CC4)c23)cc1	-2	29*	5	0	4	-1	29*

Screening results (PubChem)
